Drawing on ChEMBL document CHEMBL1133571, “Extended TIP(P) analogues as precursors for labeled delta-opioid receptor ligands” (J Med Chem, 2000), this text covers Ki for 21 molecules.

Each structure is given as a SMILES string. Where “and” joins values, the source holds several entries; their conditions need not be identical. Identical values can stand only once. Where a SMILES comes first, the peptide text is derived from it. [ ]: non-standard residue; d: D form. Tic = O=C(O)[C@@H]1Cc2ccccc2CN1

In one test the target is Mu-type opioid receptor (Homo sapiens, UniProt P35372). Kind of test: Affinity towards human Opioid receptor mu 1 on CHO cell membranes using [3H]DAMGO displacement. Put shortly:
(§1)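 Membranes from CHO cells stably expressing cloned δ or µ receptors. Incubated 90 min at 22 °C with peptide concentrations up to 10 µM, 3 mM Mg2+, and peptidase inhibitors (10 µM bestatin, 30 µM captopril, 50 µM L-leucyl-L-leucine). Nonspecific binding measured with 10 µM unlabeled ligand. IC50 from nonlinear regression converted to Ki by Cheng-Prusoff (KD: [3H]DPDPE 0.5 nM, δ; [3H]DAMGO 0.644 nM, µ).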

Test [1] concerns the target Delta-type opioid receptor (Homo sapiens, UniProt P41143). Briefly: Affinity towards human Opioid receptor delta 1 on CHO cell membranes using [3H]DPDPE displacement. A digest of the protocol: as §1

Sequence of Mu-type opioid receptor (P35372 whole entry): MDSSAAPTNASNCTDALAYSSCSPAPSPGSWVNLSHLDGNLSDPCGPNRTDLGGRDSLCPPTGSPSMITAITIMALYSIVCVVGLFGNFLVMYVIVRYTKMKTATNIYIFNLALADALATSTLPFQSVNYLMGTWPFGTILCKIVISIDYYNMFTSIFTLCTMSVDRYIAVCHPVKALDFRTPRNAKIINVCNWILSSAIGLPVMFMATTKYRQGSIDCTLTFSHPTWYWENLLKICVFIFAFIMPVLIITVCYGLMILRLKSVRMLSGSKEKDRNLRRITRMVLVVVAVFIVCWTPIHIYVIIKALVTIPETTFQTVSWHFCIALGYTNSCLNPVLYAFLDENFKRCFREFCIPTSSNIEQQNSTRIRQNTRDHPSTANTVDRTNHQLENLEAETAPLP
Sequence of Delta-type opioid receptor (P41143 whole entry): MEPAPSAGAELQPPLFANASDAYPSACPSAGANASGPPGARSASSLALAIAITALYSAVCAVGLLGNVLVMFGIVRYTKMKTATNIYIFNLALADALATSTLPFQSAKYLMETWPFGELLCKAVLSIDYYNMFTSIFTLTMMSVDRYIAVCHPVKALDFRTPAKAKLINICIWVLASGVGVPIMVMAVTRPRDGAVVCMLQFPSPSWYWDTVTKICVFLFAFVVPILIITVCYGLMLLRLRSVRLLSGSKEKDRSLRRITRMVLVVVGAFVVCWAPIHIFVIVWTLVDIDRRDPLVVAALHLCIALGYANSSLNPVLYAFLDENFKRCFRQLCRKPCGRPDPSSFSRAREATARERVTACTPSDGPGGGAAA

As for `NC(=O)C[C@@H](NC(=O)[C@H](Cc1ccccc1)NC(=O)[C@@H]1Cc2ccccc2CN1C(=O)[C@@H](N)Cc1ccc(O)cc1)C(=O)O`, the inhibition constant (Ki) at Mu-type opioid receptor is above 4.5 µM; in test [1] it was 13.7 nM.
In the case of `CC(=O)NCCCC[C@@H](NC(=O)[C@H](Cc1ccccc1)NC(=O)[C@@H]1Cc2ccccc2CN1C(=O)[C@@H](N)Cc1ccc(O)cc1)C(=O)O`, the results for the Ki (on Mu-type opioid receptor; in test [1]) were above 4.5 µM and 21.6 nM, respectively.
The matching figures for `N[C@@H](Cc1ccc(O)cc1)C(=O)N1Cc2ccccc2C[C@H]1C(=O)N[C@@H](Cc1ccccc1)C(=O)O` (H-Tyr-[Tic]-Phe-OH): above 4.5 µM and 148 nM.
Take `NC(=O)CC[C@H](NC(=O)[C@H](Cc1ccccc1)NC(=O)[C@H](Cc1ccccc1)NC(=O)[C@@H]1Cc2ccccc2CN1C(=O)[C@@H](N)Cc1ccc(O)cc1)C(=O)O`: the Ki on Mu-type opioid receptor was above 4.5 µM; in test [1] it was 9.7 nM.
The matching figures for `NC(=O)CC[C@@H](NC(=O)[C@H](Cc1ccccc1)NC(=O)[C@@H]1Cc2ccccc2CN1C(=O)[C@@H](N)Cc1ccc(O)cc1)C(=O)O`: above 4.5 µM and 5 nM.
Taken in the same sequence, the figures for `NC(=O)[C@H](CC(=O)O)NC(=O)[C@H](Cc1ccccc1)NC(=O)[C@H](Cc1ccccc1)NC(=O)[C@@H]1Cc2ccccc2CN1C(=O)[C@@H](N)Cc1ccc(O)cc1` were above 4 µM and 9.5 nM.
Taken in the same sequence, the figures for `NC(=O)CC[C@@H](NC(=O)[C@H](Cc1ccccc1)NC(=O)[C@H](Cc1ccccc1)NC(=O)[C@@H]1Cc2ccccc2CN1C(=O)[C@@H](N)Cc1ccc(O)cc1)C(=O)O` were above 4.5 µM and 5.1 nM.
Turning to `NC(=O)C[C@H](NC(=O)[C@H](Cc1ccccc1)NC(=O)[C@H](Cc1ccccc1)NC(=O)[C@@H]1Cc2ccccc2CN1C(=O)[C@@H](N)Cc1ccc(O)cc1)C(=O)O`, the results for the Ki (at Mu-type opioid receptor; in test [1]) were above 4.5 µM and 7.1 nM, respectively.
As to `CC(=O)NCCCC[C@@H](NC(=O)[C@H](Cc1ccccc1)NC(=O)[C@H](Cc1ccccc1)NC(=O)[C@@H]1Cc2ccccc2CN1C(=O)[C@@H](N)Cc1ccc(O)cc1)C(=O)O`, the Ki on Mu-type opioid receptor is above 4.5 µM; in test [1], 16.3 nM and 21.5 nM.
For `NC(=O)[C@H](CC(=O)O)NC(=O)[C@H](Cc1ccccc1)NC(=O)[C@@H]1Cc2ccccc2CN1C(=O)[C@@H](N)Cc1ccc(O)cc1`, the Ki was above 4.5 µM on Mu-type opioid receptor and 21.4 nM in test [1].
Consider `N[C@@H](Cc1ccc(O)cc1)C(=O)N1Cc2ccccc2C[C@H]1C(=O)N[C@@H](Cc1ccccc1)C(=O)N[C@@H](Cc1ccccc1)C(=O)O` (H-Y[Tic]FF-OH), for which the Ki is above 4.5 µM at Mu-type opioid receptor; 6.1 nM and 1.22 nM in test [1].
Take `NC(=O)CC[C@H](NC(=O)[C@H](Cc1ccccc1)NC(=O)[C@@H]1Cc2ccccc2CN1C(=O)[C@@H](N)Cc1ccc(O)cc1)C(=O)O`: the Ki at Mu-type opioid receptor was above 4.5 µM; in test [1], 37.7 nM.
Taken in the same sequence, the figures for `NC(=O)[C@H](CCC(=O)O)NC(=O)[C@H](Cc1ccccc1)NC(=O)[C@@H]1Cc2ccccc2CN1C(=O)[C@@H](N)Cc1ccc(O)cc1` were 4.5 µM and 19.9 nM.
The matching figures for `NC(=O)[C@@H](CC(=O)O)NC(=O)[C@H](Cc1ccccc1)NC(=O)[C@@H]1Cc2ccccc2CN1C(=O)[C@@H](N)Cc1ccc(O)cc1`: above 4.5 µM and 69 nM.
The matching figures for `NC(=O)[C@@H](CCC(=O)O)NC(=O)[C@H](Cc1ccccc1)NC(=O)[C@@H]1Cc2ccccc2CN1C(=O)[C@@H](N)Cc1ccc(O)cc1`: above 4.5 µM and 34.9 nM.
On to `CC(=O)NCCCC[C@H](NC(=O)[C@H](Cc1ccccc1)NC(=O)[C@@H]1Cc2ccccc2CN1C(=O)[C@@H](N)Cc1ccc(O)cc1)C(=O)O`, for which the Ki at Mu-type opioid receptor is above 4.5 µM; in test [1] it was 27.8 nM.
Turning to `NC(=O)[C@@H](CCC(=O)O)NC(=O)[C@H](Cc1ccccc1)NC(=O)[C@H](Cc1ccccc1)NC(=O)[C@@H]1Cc2ccccc2CN1C(=O)[C@@H](N)Cc1ccc(O)cc1`, the Ki turned out to be 1.95 µM at Mu-type opioid receptor and 7.8 nM in test [1].
With `NC(=O)[C@@H](CC(=O)O)NC(=O)[C@H](Cc1ccccc1)NC(=O)[C@H](Cc1ccccc1)NC(=O)[C@@H]1Cc2ccccc2CN1C(=O)[C@@H](N)Cc1ccc(O)cc1`, the Ki on Mu-type opioid receptor amounted to 3.28 µM; in test [1], 10.3 nM.
The matching figures for `NC(=O)C[C@H](NC(=O)[C@H](Cc1ccccc1)NC(=O)[C@@H]1Cc2ccccc2CN1C(=O)[C@@H](N)Cc1ccc(O)cc1)C(=O)O`: above 4.5 µM and 61.1 nM.
Taken in the same sequence, the figures for `NC(=O)[C@H](CCC(=O)O)NC(=O)[C@H](Cc1ccccc1)NC(=O)[C@H](Cc1ccccc1)NC(=O)[C@@H]1Cc2ccccc2CN1C(=O)[C@@H](N)Cc1ccc(O)cc1` were above 4.5 µM and 9.9 nM.
For the molecule `NC(=O)C[C@@H](NC(=O)[C@H](Cc1ccccc1)NC(=O)[C@H](Cc1ccccc1)NC(=O)[C@@H]1Cc2ccccc2CN1C(=O)[C@@H](N)Cc1ccc(O)cc1)C(=O)O`, the Ki turned out to be 3.2 µM on Mu-type opioid receptor and 8.1 nM in test [1].

Usually Ki stands for the equilibrium dissociation constant of an inhibitor or competing ligand from its target. Read a low Ki as a stronger hold on the target.
